# SUMO1-SIM PPI: modulators of SUMO1 protein-protein interactions, primary screen, biochemical, uHTS; 0.33% of 360,000 active; inhibition, % at 20 µM; SUMO1 binding to a labelled peptide, TR-FRET, 1 h; Small ubiquitin-related modifier 1 (Homo sapiens), P63165; in the data active = inhibition above about 37%
# Scp-1 inhibitor: Scp-1 phosphatase inhibitors, primary screen, biochemical, colorimetric, uHTS; inhibition, % at 20 µM; Carboxy-terminal domain RNA polymerase II polypeptide A small phosphatase 1 (Homo …; Recombinant Scp1, phosphopeptide, malachite green phosphate absorbance; 0.88% of 340,000 active;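 active = inhibition above about 50% at 20 µM, limit read from the data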;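 note: plate controls were DMSO wells with enzyme for no effect and wells lacking enzyme for full effect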
#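 Assay system: SCP-1 catalytic fragment, aa 76-261 | Buffer or medium: Tris acetate buffer pH 5.5 with MgCl2 and Tween-20 | Compound: One concentration, 20 µM, with 1.0% DMSO | Also added: Phospho 17-mer peptide substrate | Signal: Absorbance at 630 nm | Incubation: 45 min enzyme reaction at room temperature | Measure: % inhibition of SCP-1 phosphate liberation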
# DNMT1 inh: human DNMT1 methyltransferase inhibitors, primary screen, biochemical, molecular beacon, fluorescence, HinP1I cleavage, uHTS. AID 588458, 2011. 0.83% of 360,000 active. inhibition (reported as % activation of signal), % at 10 µM. DNA (cytosine-5)-methyltransferase 1 (Homo sapiens), P26358; in the data active = inhibition above about 50%
# LMPTP block: LMPTP phosphatase inhibitors, primary screen, biochemical, fluorescence intensity, uHTS. AID 651560, 2012. Low molecular weight phosphotyrosine protein phosphatase (Homo sapiens), P24666. 0.22% of 360,000 active. recombinant LMPTP-A, OMFP fluorogenic substrate. inhibition, % at 20 µM;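 active = compounds that cut the enzyme signal by at least half of the control window in the single-dose screen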;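 note: plate controls were DMSO wells with enzyme plus substrate for no effect and substrate without enzyme for full effect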
#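 Test system – LMPTP-A enzyme · Amount – LMPTP-A at 0.625 nM final in the reaction · Buffer or medium – Bis-Tris pH 6.0, DTT, detergent · Reagent – OMFP 400 µM · Doses – single 20 µM dose · Schedule – reaction 50 min, room temperature, dark · Detection – fluorescence intensity of OMFP turnover product · Evaluation – percent inhibition versus substrate-only and uninhibited controls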
# STEP block: STEP phosphatase inhibitors, primary screen, biochemical, fluorescence intensity, uHTS; inhibition, % at 20 µM; recombinant STEP, OMFP fluorogenic substrate; Tyrosine-protein phosphatase non-receptor type 5 (Homo sapiens), P54829; AID 588621, 2011; 0.25% of 360,000 active;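 active = inhibition at 20 µM, scaled per plate between control wells, above about 37%, limit read from the data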;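 note: 0% = DMSO with enzyme and substrate and 100% = substrate only without enzyme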
# Target sequence (P54829 whole entry, looked up): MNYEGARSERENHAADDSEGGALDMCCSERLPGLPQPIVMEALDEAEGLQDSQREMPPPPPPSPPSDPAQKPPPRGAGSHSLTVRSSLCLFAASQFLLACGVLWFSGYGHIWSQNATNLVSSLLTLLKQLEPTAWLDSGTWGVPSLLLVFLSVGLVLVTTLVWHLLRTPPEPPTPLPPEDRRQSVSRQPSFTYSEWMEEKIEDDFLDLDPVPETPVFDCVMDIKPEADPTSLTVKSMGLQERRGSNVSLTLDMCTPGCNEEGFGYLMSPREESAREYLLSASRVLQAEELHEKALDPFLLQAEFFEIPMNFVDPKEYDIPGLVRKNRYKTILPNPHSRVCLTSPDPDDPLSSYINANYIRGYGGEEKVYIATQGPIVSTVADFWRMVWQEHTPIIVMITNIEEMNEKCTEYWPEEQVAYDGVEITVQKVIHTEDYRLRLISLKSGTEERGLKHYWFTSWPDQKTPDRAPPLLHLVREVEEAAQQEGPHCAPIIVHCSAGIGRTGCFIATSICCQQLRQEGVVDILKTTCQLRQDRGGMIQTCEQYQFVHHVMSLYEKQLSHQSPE
#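 System: isolated STEP enzyme; schedule: 20 min enzyme reaction at room temperature, protected from light; medium: Bis-Tris buffer pH 6.0, 2.5 mM DTT, 0.005% Tween 20; signal: fluorescence, 480/540 nm; dosing: single compound dose of 20 µM, 1% DMSO final; also added: OMFP substrate, 25 µM final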
# GRK2 inh: compounds blocking aptamer binding on GRK2 – biochemical, human GRK2, bead flow cytometry, HTS, primary screen; FAM-aptamer displacement from GRK2; 0.59% of 330,000 active; AID 488847, 2010; inhibition of aptamer binding, % at 10 µM;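 active = inhibition of aptamer binding above 40%, roughly 3 SD of noise, on plates passing a quality check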;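 note: median bead fluorescence of bound FAM aptamer so fluorescent compounds give negative values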
# * hit, by the source's call; / = not tested or not shown. Rows were chosen to be rich in hits. Some 2.1% of all compounds tested hit in one or more screens of this group.
SMILES,SUMO1-SIM PPI,Scp-1 inhibitor,DNMT1 inh,LMPTP block,STEP block,GRK2 inh
Nc1cccc2nc3ccccc3cc12,-23.6,-6.3,69.1*,13.1,-0.9,0.0
Nc1nc(SCc2ccccc2)c2ncn(C3OC(CO)C(O)C3O)c2n1 (stereo not given),1.8,-6.7,-3.6,-1.1,-1.2,/
C/C(=N/NC(=O)c1cc2ccccc2cc1O)C1C(=O)c2ccccc2C1=O,29.5,20.8,-23.6,66.1*,-1.5,2.0
CCC1(c2ccccc2)NC(=O)N(CC(=O)NCc2ccncc2)C1=O (stereo not given),-2.5,-9.8,-0.8,-2.2,-2.2,0.0
COc1ccc(NS(=O)(=O)c2cccc(C(=O)N/N=C/c3ccc(O)cc3)c2)cc1,62.5*,-6.9,-0.4,-0.3,-3.1,2.0
O=C(/C=C/c1ccc(F)cc1)NC(=S)NNC(=O)c1cnccn1,-3.3,68.8*,3.5,0.1,3.2,1.0
Cc1cccnc1NC(=O)CSc1ncnc2sc(C)c(C)c12,3.3,-1.1,-1.4,-1.1,3.1,2.0
CCOc1ccc2nc(S(=O)(=O)NC(=O)C3(C)CCN3C(=O)c3cc(C)n(C)n3)sc2c1 (stereo not given),2.0,/,5.8,-2.2,-1.9,/
CCc1ccc(/C=C2/SC(=S)N(CCC(=O)Nc3ccc(C(=O)O)cc3)C2=O)cc1,85.1*,/,10.9,62.0*,25.8,0.0
NC(CSCc1cccc(Br)c1)C(=O)O (stereo not given),-0.3,-6.0,-29.2,0.5,1.4,3.0
Cc1ccc(C(=O)NC(=S)NNC(=O)c2ccccc2O)cc1,-1.8,-9.1,-1.6,0.2,2.0,0.0
CCN1C(=NCc2ccco2)N[C@@H](c2cccc(C(F)(F)F)c2)C(C(=O)OC)=C1C,-20.4,4.4,2.8,-1.4,-2.2,0.0
Cc1ccc(C)c(S(=O)(=O)Nc2cc(SCC(=O)O)c(O)c3ccccc23)c1,91.0*,13.2,19.1,11.4,7.1,10.0
CCC(C(=O)OCC(=O)Nc1ccc2[nH]c(=O)[nH]c2c1)c1ccccc1 (stereo not given),42.9*,-5.7,2.6,-0.1,-0.7,0.0
COC(=O)c1ccccc1NC(=O)c1ccnn1C,2.5,-3.2,2.9,-0.5,-3.9,1.0
CCN(CC)C(=O)CSc1nc2ccccc2c(=O)n1-c1cccc(OC)c1,5.3,-2.2,-1.6,-0.8,-1.1,0.0
Cc1ccc(C(=O)CCC(=O)OCC(=O)Nc2ccc3[nH]c(=O)[nH]c3c2)cc1,25.2,1.6,4.2,-0.4,0.3,0.0
N#CCC(=O)N/N=C/c1ccc(N2N=C(c3ccccc3)CC2c2ccccc2)cc1 (stereo not given),0.6,-6.4,-13.2,6.6,5.4,67.0*
Cc1ccc(S(=O)(=O)Nc2ccc3c(c2)C(=O)N([C@@H](C)CO)C[C@@H](C)[C@@H](CN(C)S(=O)(=O)c2ccccc2)OCCCC[C@H](C)O3)cc1,43.5*,/,-13.3,1.5,5.3,/
CCn1c(SCC(=O)NC2CC2)nnc1-c1ccc(OC)cc1,-6.1,-7.8,0.2,2.0,-1.7,0.0
CC(=O)Nc1cccc(Oc2nc(NC(C)C)nc3cc(-c4ccccc4)sc23)c1,0.0,/,-46.8,2.3,-0.9,/
COC(=O)c1sc(NC(=O)c2cc(-c3ccccc3)nc3ccccc23)c(C#N)c1C,4.5,-9.3,-26.7,0.9,90.9*,0.0
Cc1ccc2nc(SCC(=O)Nc3ccc(F)cc3)nc(=O)n2c1,-3.2,-3.4,-2.4,-1.6,-1.5,4.0
Cc1noc(C)c1S(=O)(=O)Nc1ccc2c(c1)C(=O)N([C@H](C)CO)C[C@H](C)[C@@H](CN(C)C(=O)NC(C)C)O2,13.0,85.1*,11.8,-2.6,0.7,3.0
COc1ccc2cc3c(N)nn(C(=O)Cc4ccccc4OC)c3nc2c1,1.5,-6.6,-2.9,2.2,-2.9,4.0
C/C(=N/NC(=O)c1cc(O)c(O)c(O)c1)c1ccc([N+](=O)[O-])cc1,-16.2,50.5*,11.2,10.3,1.1,/

# Bioassay records from PubChem.
